From ChEMBL document CHEMBL1150432 (J Med Chem, 2008) come the findings set out here.

Assay [1] deals with T1, Muscarinic acetylcholine receptor M2 (Homo sapiens, UniProt P08172).
T1 sequence (P08172 whole entry): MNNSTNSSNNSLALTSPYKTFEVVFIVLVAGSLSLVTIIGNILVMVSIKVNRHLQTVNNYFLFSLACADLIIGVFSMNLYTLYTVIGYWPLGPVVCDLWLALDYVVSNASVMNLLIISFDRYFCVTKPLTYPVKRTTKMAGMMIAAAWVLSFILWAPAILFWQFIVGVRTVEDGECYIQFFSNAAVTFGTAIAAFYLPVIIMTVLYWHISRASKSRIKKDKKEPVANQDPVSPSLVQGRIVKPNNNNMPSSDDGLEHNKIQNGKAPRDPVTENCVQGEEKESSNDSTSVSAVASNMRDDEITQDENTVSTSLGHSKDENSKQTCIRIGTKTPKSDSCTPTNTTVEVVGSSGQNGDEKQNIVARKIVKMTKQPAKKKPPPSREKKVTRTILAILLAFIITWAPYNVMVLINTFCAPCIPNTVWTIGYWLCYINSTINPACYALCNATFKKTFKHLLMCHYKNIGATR
The experiment in a line: Binding affinity to human muscarinic M2 receptor.

Assay [2] addresses 5-hydroxytryptamine receptor 1D (Homo sapiens, UniProt P28221). The assay can be described thus: Displacement of [3H]5-hydroxytryptamine from human cloned 5HT1D receptor expressed in CHOK1 cells by liquid scintillation counting. It counts as cell-based, CHO-K1. The method, boiled down:
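Membranes from CHO-K1 cells expressing cloned human 5-HT1D were purchased. Stopped by filtration over GF/B filters and counted by liquid scintillation. Ki derived from IC50 by Cheng-Prusoff. Each value is the mean of more than two runs done in duplicate or triplicate.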

The target of assay [3] is 5-hydroxytryptamine receptor 1B (Homo sapiens, UniProt P28222). The assay can be described thus: Displacement of [3H]5-hydroxytryptamine from human cloned 5HT1B receptor expressed in CHOK1 cells by liquid scintillation counting. It counts as cell-based, CHO-K1. Background: Loss of bound radioactivity is the signal in a displacement assay; it reports binding, not function.
5-hydroxytryptamine receptor 1B, sequence (P28222 whole entry): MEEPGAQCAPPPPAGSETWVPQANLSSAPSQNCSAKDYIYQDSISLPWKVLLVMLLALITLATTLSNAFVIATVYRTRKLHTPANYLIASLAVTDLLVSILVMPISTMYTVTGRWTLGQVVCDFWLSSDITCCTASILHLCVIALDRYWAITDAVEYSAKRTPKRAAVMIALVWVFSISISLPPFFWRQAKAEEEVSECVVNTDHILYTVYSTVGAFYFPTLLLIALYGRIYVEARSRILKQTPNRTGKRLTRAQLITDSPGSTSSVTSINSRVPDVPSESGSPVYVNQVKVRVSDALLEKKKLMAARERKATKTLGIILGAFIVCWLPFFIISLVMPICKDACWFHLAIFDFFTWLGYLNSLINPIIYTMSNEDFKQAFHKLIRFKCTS

In assay [4] the target is 5-hydroxytryptamine receptor 1B (Oryctolagus cuniculus) (UniProt P49144). The assay can be described thus: Agonist activity at rabbit 5HT1B receptor assessed as induction of saphenous vein contraction at 30 uM after 5 mins. It counts as functional, tissue-based.
5-hydroxytryptamine receptor 1B (Oryctolagus cuniculus), sequence (P49144 whole entry): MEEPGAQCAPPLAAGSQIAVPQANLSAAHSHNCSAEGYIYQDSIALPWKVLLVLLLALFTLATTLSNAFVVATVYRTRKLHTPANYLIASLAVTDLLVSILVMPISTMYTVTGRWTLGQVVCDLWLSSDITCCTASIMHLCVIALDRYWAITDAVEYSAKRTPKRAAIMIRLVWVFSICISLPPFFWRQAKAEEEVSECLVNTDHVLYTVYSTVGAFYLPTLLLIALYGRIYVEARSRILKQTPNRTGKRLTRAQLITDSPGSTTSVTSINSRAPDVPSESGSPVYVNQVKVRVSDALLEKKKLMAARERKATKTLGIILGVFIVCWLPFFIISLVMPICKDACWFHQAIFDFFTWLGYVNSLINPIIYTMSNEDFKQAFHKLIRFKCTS
Assay [5] is described as follows: Displacement of [3H]5-hydroxytryptamine from rhesus monkey cloned 5HT1F receptor expressed in African green monkey COS7 cells by liquid scintillation counting. The class given is cell-based, Macaca mulatta. The following applies: cos-7. The method, boiled down:
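Rhesus monkey 5-HT1F cloned by PCR into pcDNA3.1 and transiently transfected into COS-7 cells. Membranes prepared by homogenization in 50 mM Tris-HCl, 5 mM EDTA, pH 7.4. Filtered over GF/B and counted by liquid scintillation. Ki calculated via Cheng-Prusoff. Mean of more than two runs in duplicate or triplicate.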

In assay [6] the target is D(2) dopamine receptor (Homo sapiens, UniProt P14416). The assay can be described thus: Binding affinity to human dopamine D2 receptor.
D(2) dopamine receptor, sequence (P14416 whole entry): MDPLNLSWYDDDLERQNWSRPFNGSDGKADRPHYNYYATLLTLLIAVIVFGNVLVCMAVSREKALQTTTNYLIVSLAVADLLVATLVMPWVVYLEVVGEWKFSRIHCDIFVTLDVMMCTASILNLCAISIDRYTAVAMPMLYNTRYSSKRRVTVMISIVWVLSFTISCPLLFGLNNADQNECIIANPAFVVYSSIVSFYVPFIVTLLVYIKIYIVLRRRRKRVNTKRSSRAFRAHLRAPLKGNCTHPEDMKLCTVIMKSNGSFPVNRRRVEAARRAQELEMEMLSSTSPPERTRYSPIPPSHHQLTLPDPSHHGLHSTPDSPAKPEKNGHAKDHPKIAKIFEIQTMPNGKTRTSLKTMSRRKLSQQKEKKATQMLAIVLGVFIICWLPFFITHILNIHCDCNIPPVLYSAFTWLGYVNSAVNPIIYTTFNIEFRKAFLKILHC
Assay [7] addresses Muscarinic acetylcholine receptor M3 (Homo sapiens, UniProt P20309). The experiment in a line: Binding affinity to human muscarinic M3 receptor.
In assay [8] the target is Beta-2 adrenergic receptor (Homo sapiens, UniProt P07550). The assay can be described thus: Binding affinity to human adrenergic beta2 receptor.
Beta-2 adrenergic receptor, sequence (P07550 whole entry): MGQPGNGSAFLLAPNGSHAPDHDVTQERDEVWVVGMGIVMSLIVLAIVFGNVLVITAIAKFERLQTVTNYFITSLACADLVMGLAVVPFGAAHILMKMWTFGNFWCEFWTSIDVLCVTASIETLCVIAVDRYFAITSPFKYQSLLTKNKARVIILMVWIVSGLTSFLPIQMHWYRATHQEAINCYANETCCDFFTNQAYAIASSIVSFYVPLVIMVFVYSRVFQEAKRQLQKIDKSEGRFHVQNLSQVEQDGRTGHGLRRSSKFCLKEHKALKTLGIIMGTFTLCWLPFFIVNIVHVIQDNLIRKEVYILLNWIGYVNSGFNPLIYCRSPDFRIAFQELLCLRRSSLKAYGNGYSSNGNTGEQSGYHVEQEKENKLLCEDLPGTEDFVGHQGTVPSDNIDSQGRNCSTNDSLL

Activity calls are given as the source filed them. The rule behind the calls is not given here.

Muscarinic acetylcholine receptor M3, sequence (P20309 whole entry): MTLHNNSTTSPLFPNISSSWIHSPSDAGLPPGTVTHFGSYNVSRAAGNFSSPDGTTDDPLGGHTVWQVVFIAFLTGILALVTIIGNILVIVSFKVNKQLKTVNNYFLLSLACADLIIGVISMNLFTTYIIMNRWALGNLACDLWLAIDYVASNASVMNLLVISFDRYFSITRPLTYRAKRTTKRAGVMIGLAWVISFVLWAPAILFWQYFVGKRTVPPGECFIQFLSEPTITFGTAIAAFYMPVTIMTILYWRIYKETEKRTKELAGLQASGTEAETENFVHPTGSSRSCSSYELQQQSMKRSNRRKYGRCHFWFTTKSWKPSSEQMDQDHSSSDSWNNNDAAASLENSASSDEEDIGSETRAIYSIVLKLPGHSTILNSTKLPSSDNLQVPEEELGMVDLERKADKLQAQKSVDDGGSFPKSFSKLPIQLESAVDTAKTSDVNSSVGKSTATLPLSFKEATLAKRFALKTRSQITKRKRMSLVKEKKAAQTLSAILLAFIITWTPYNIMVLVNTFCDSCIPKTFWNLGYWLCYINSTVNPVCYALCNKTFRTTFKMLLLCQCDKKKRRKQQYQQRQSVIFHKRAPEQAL
5-hydroxytryptamine receptor 1D, sequence (P28221 whole entry): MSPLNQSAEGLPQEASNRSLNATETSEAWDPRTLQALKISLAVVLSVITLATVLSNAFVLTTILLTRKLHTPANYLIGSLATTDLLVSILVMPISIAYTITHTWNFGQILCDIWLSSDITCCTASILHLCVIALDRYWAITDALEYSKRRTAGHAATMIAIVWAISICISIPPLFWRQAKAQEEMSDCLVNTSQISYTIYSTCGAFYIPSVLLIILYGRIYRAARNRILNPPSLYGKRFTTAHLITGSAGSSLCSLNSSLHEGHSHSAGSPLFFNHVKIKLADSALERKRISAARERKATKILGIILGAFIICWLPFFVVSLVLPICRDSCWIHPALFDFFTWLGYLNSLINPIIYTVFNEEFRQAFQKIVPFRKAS

A word on the IC50: it is the midpoint of a concentration-inhibition curve. In general, Ki refers to a dissociation constant, usually derived from enzyme kinetics or from competition with a known ligand. Consider `O=C(Nc1ccc2[nH]cc(C3CCN(CCCCCCCN4CCC(c5c[nH]c6ccc(NC(=O)c7ccc(F)cc7)cc56)CC4)CC3)c2c1)c1ccc(F)cc1`, for which the IC50 in assay [1] is 3200 nM; in assay [6], 700 nM; in assay [7], more than 50000 nM; in assay [8], more than 10000 nM. Moreover, the Ki in assay [2] is 0.3 nM; in assay [3], 79 nM; in assay [5], more than 10000 nM. Moreover, the result in assay [4] was inactive.
